Source: ChEMBL document CHEMBL3627607, “A Novel Pyrazolopyridine with in Vivo Activity in Plasmodium berghei- and Plasmodium falciparum-Infected Mouse Models from Structure-Activity Relationship Studies around the Core of Recently Identified Antimalarial Imidazopyridazines” (J Med Chem, 2015)
Active and inactive are the calls of the source. The calls are words filed in the database; no cut-off is given here.

What was measured:
Plasmodium falciparum [1] = experiment: Antiplasmodial activity against Plasmodium falciparum 3D7 infected in po dosed non-myelodepleted NOD-SCID IL2Rgammanull mouse engrafted with human erythrocytes assessed as reduction of parasitemia level administered qd for 4 days; assay type: functional; settings: 3D7, po, 96 h
In short: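 P. falciparum-infected engrafted NSG mice were dosed orally once daily for four consecutive days. Blood parasitemia was monitored, and a 90% effective dose was derived along with the blood exposure at that dose.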

[2] = Selectivity index, ratio of IC50 for African green monkey VERO cells to IC50 for Plasmodium falciparum NF54; assay type: toxicity, cell-based; settings: read-out: Ratio IC50
[3] = Oral bioavailability in rat at 15 mg/kg; assay type: ADME, organism-based; settings: in vivo
[4] = Selectivity index, ratio of IC50 for CHO cells to IC50 for multidrug resistant Plasmodium falciparum K1; assay type: toxicity, cell-based; settings: hamster, read-out: Ratio IC50
[5] = Drug level in mouse blood at 50 mg/kg, po after 1 hr; assay type: ADME, organism-based; settings: read-out: Drug uptake
In short: (§1)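 Snapshot whole-blood levels of parent and its sulfone metabolite at 1, 4 and 24 h after the first 50 mg/kg oral dose. Samples came from the P. berghei-infected efficacy mice, dosed in HPMC suspension vehicle.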

[6] = Selectivity index, ratio of IC50 for African green monkey VERO cells to IC50 for multidrug resistant Plasmodium falciparum K1; assay type: toxicity, cell-based; settings: read-out: Ratio IC50
Liver microsome [7] = experiment: Metabolic stability of the compound in rat liver microsomes assessed as compound remaining at 0.1 uM after 30 mins by LC-MS/MS analysis; assay type: ADME; settings: 0.5 h
Plasmodium falciparum [8] = experiment: Antiplasmodial activity against drug sensitive Plasmodium falciparum NF54 infected in human erythrocytes after 48 hrs by [3H]-hypoxanthine incorporation assay; assay type: functional, organism-based
[9] = Selectivity index, ratio of IC50 for CHO cells to IC50 for Plasmodium falciparum NF54; assay type: toxicity, cell-based; settings: hamster, read-out: Ratio IC50
[10] = molecular target: Voltage-gated inwardly rectifying potassium channel KCNH2 (Homo sapiens, UniProt Q12809); experiment: Inhibition of human ERG potassium channel by ionworks patch-clamp electrophysiology assay
Plasmodium berghei [11] = experiment: Antiplasmodial activity against Plasmodium berghei ANKA expressing GFP infected in mouse assessed as reduction of parasitemia level at 50 mg/kg, po qd for 4 days measured on day 4 post last dose by flow cytometric analysis relative to control; assay type: functional; set-up: scale not given: the % may be the effect or the level left
In short: (§2)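 Mice (n = 3) infected with GFP-transfected P. berghei ANKA. Test agents were suspended in HPMC vehicle (0.5% w/v hydroxypropylmethylcellulose, 0.5% v/v benzyl alcohol, 0.4% v/v Tween 80, 0.9% w/v NaCl in water). Dosed orally at 4, 24, 48 and 72 h post-infection. Parasitemia read by flow cytometry on day 4 (96 h), detection limit 0.1%. Activity = control-minus-treated mean % parasitemia, relative to control.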

Liver microsome [12] = experiment: Metabolic stability of the compound in human liver microsomes assessed as compound remaining at 0.1 uM after 30 mins by LC-MS/MS analysis; assay type: ADME; settings: 0.5 h
[13] = Drug level in mouse blood at 50 mg/kg, po after 4 hrs; assay type: ADME, organism-based; settings: read-out: Drug uptake; in short: as §1
Plasmodium berghei [14] = experiment: Antiplasmodial activity against Plasmodium berghei ANKA expressing GFP infected in mouse assessed as means survival days at 50 mg/kg, po qd for 4 days; assay type: functional
In short: (§3)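 Mice (n = 3) infected with GFP-transfected P. berghei ANKA. Compounds dissolved or suspended in HPMC vehicle (0.5% w/v hydroxypropylmethylcellulose, 0.5% v/v benzyl alcohol, 0.4% v/v Tween 80, 0.9% w/v NaCl in water). Dosed orally 4, 24, 48 and 72 h after infection. Parasitemia read by flow cytometry (detection limit 0.1%). Survival recorded as mean survival time in days.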

[15] = Plasma clearance in rat at 5 mg/kg, iv; assay type: ADME, organism-based
[16] = Half life in rat at 5 mg/kg, iv; assay type: ADME, organism-based; settings: in vivo
[17] = Metabolic stability of the compound in mouse liver microsomes assessed as compound remaining at 0.1 uM after 30 mins by LC-MS/MS analysis; assay type: ADME; settings: 0.5 h
[18] = (§4) Drug level in mouse blood at 50 mg/kg, po after 24 hrs; assay type: ADME, organism-based; settings: blood, read-out: Drug uptake; in short: as §1
Plasmodium berghei [19] = experiment: Antiplasmodial activity against sporozoite stage of Plasmodium berghei expressing luciferase infected in human HepG2-A16-CD81EGFP cells preincubated with cells for 18 hrs followed by protozoal infection measured after 48 hrs by bioluminescence assay; assay type: functional, organism-based
In short: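 HepG2 cells were pretreated 18 h with compound, then infected with freshly dissected luciferase-expressing P. berghei sporozoites. After a further 48 h with compound, viability of exoerythrocytic forms and of HepG2 host cells was read by bioluminescence.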

[20] = Half life in rat at 15 mg/kg, po; assay type: ADME, organism-based; settings: in vivo
[21] = Volume of distribution in rat at 5 mg/kg, iv; assay type: ADME, organism-based; settings: in vivo
Plasmodium berghei [22] = experiment: Antiplasmodial activity against Plasmodium berghei ANKA expressing GFP infected in mouse assessed as means survival days at 3 mg/kg, po qd for 4 days; assay type: functional; in short: as §3
Plasmodium berghei [23] = experiment: Antiplasmodial activity against Plasmodium berghei ANKA expressing GFP infected in mouse assessed as means survival days at 10 mg/kg, po qd for 4 days; assay type: functional; in short: as §3
Plasmodium berghei [24] = experiment: Antiplasmodial activity against Plasmodium berghei ANKA expressing GFP infected in mouse assessed as mouse cured from disease at 50 mg/kg, po qd for 4 days; assay type: functional, organism-based
Plasmodium berghei [25] = experiment: Antiplasmodial activity against Plasmodium berghei ANKA expressing GFP infected in mouse assessed as reduction of parasitemia level at 10 mg/kg, po qd for 4 days measured on day 4 post last dose by flow cytometric analysis relative to control; assay type: functional; set-up: scale not given: the % may be the effect or the level left; in short: as §2
Plasmodium berghei [26] = experiment: Antiplasmodial activity against Plasmodium berghei ANKA expressing GFP infected in mouse assessed as reduction of parasitemia level at 3 mg/kg, po qd for 4 days measured on day 4 post last dose by flow cytometric analysis relative to control; assay type: functional; set-up: scale not given: the % may be the effect or the level left; in short: as §2
Plasmodium falciparum [27] = experiment: Antiplasmodial activity against multidrug resistant Plasmodium falciparum K1 infected in human erythrocytes after 48 hrs by [3H]-hypoxanthine incorporation assay; assay type: functional, organism-based
[28] = Half life in rat at 20 mg/kg, po; assay type: ADME, organism-based; settings: in vivo
[29] = Oral bioavailability in rat at 20 mg/kg; assay type: ADME, organism-based; settings: in vivo
[30] = Solubility of the compound in 0.01M HCl at pH 2 by Nephelometric analysis; assay type: physicochemical; settings: buffer
Blood = experiment: as §4; assay type: ADME, organism-based; settings: in vivo, 24 h, BLD = below limit of detection; in short: as §1
Plasmodium berghei [31] = experiment: Antiplasmodial activity against Plasmodium berghei ANKA expressing GFP infected in mouse assessed as reduction of parasitemia level at 30 mg/kg, po qd for 4 days; assay type: functional; set-up: scale not given: the % may be the effect or the level left
Plasmodium berghei [32] = experiment: Antiplasmodial activity against Plasmodium berghei ANKA expressing GFP infected in mouse assessed as means survival days at 30 mg/kg, po qd for 4 days; assay type: functional

Chain of Voltage-gated inwardly rectifying potassium channel KCNH2 (Q12809 whole entry): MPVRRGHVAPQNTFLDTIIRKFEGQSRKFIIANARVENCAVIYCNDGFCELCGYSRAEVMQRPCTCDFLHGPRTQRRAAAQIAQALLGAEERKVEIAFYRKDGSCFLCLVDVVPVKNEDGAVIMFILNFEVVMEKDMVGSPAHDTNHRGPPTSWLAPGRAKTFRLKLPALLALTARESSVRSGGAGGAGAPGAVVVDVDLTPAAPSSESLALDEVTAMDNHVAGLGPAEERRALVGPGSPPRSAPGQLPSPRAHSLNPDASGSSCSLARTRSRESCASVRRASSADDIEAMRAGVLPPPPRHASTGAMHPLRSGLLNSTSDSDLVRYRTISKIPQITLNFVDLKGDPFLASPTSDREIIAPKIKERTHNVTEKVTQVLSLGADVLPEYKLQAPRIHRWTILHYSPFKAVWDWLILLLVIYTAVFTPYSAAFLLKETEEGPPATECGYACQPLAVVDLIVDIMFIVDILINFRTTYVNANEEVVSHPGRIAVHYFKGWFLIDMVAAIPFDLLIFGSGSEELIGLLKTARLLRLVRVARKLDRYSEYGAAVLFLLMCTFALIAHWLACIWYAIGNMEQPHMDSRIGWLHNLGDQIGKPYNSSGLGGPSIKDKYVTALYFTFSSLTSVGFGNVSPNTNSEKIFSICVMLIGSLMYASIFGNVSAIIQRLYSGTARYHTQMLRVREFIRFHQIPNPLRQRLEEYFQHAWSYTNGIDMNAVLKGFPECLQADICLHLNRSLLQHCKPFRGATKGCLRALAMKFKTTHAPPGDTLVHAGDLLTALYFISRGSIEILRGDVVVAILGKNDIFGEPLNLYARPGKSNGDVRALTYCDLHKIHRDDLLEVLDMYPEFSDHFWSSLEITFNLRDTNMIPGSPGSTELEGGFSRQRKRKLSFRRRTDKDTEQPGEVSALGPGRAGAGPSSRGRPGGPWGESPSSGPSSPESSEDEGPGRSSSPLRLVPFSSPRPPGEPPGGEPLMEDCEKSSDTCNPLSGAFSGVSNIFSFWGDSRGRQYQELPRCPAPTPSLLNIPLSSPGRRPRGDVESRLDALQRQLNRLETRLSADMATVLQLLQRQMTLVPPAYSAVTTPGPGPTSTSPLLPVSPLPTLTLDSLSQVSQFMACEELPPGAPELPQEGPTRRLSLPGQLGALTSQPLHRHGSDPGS

SMILES | Stability (Liver microsome [7]) | IC50 (Plasmodium falciparum [8]) [µM] | Activity (Plasmodium berghei [11]) [%] | Stability (Liver microsome [12]) | MSD (Plasmodium berghei [14]) [days] | Stability [17] | IC50 (Plasmodium falciparum [27]) [µM] | also measured
CCc1nc(N)nc(N)c1-c1ccc(Cl)cc1 [PYRIMETHAMINE] |  |  |  |  |  |  |  | ED90 (Plasmodium falciparum [1]): 0.9 mg/kg
CS(=O)(=O)c1ccc(-c2cnn3ccc(-c4cccc(S(C)(=O)=O)c4)cc23)cc1 | Stable | 0.008 | 60 | Stable | 4 | Stable |  | selectivity ratio [2]: > 1000; bioavailability [3]: 1%; selectivity ratio [4]: > 1000; concentration at 1 h [5]: 7600 nM; selectivity ratio [6]: > 1000; selectivity ratio [9]: > 1000; IC50 [10]: > 33 µM; concentration at 4 h [13]: 486 nM; clearance [15]: 13.9 mL/min/kg; half-life [16]: 4.1 h; concentration at 24 h [18]: 290 nM; IC50 (Plasmodium berghei [19]): 0.0066 µM; half-life [20]: 2.6 h; Vd [21]: 4.8 L/kg
CS(=O)(=O)c1ccc(-c2cnc3ccc(-c4cccc(S(C)(=O)=O)c4)nn23)cc1 | Stable |  | 99.8 | Stable | 7 | Stable |  | selectivity ratio [2]: > 1000; selectivity ratio [4]: > 1000; selectivity ratio [6]: > 1000; selectivity ratio [9]: > 1000; IC50 [10]: 0.9 µM; IC50 (Plasmodium berghei [19]): 0.0041 µM
CS(=O)(=O)c1ccc(-c2cnc3ccc(-c4cccc(C(F)(F)F)c4)nn23)cc1 | Stable | 0.06 | 99.8 | Stable | >30 | Stable | 0.046 | MSD (Plasmodium berghei [22]): 4 days; MSD (Plasmodium berghei [23]): 7 days; Activity (Plasmodium berghei [24]): Active; Activity (Plasmodium berghei [25]): 70%; Activity (Plasmodium berghei [26]): <40%
CS(=O)(=O)c1ccc(-c2nnc3ccc(-c4cccc(C(F)(F)F)c4)cn23)cc1 |  | > 1 |  |  |  |  | > 1 | 
CS(=O)(=O)c1ccc(-c2cnn3ccc(-c4cccc(C(F)(F)F)c4)nc23)cc1 | Stable | 0.048 |  | Stable |  | Stable | 0.043 | 
CS(=O)(=O)c1ccc(-c2cnn3ccc(-c4cccc(S(C)(=O)=O)c4)nc23)cc1 | Stable | 0.0026 |  | Stable |  | Stable | 0.0022 | 
CS(=O)(=O)c1ccc(-c2cnn3ccc(-c4cccc(S(=O)(=O)C5CC5)c4)nc23)cc1 | Stable | 0.00042 | 86 | Stable | 7 | Stable | 0.00037 | concentration at 1 h [5]: 169 nM; concentration at 4 h [13]: 145 nM; half-life [28]: 7.8 h; clearance [15]: 1.1 mL/min/kg; half-life [16]: 2.8 h; concentration at 24 h [18]: < 10 nM; IC50 (Plasmodium berghei [19]): 0.00061 µM; bioavailability [29]: 1%; Vd [21]: 0.3 L/kg
CS(=O)(=O)c1ccc(-c2cnc3ccc(-c4cccc(S(=O)(=O)C5CC5)c4)nn23)cc1 | Stable |  |  | Stable |  | Stable |  | 
CS(=O)(=O)c1ccc(-c2cnn3c2NC(c2cccc(C(F)(F)F)c2)CC3)cc1 (stereo unspecified) |  | < 0.1 |  |  |  |  |  | 
CS(=O)(=O)c1ccc(-c2nnc3ccc(-c4cccc(S(C)(=O)=O)c4)nn23)cc1 |  | > 2.34 |  |  |  |  |  | 
CS(=O)(=O)c1ccc(-c2cnc3ccc(-c4cccc(S(C)(=O)=O)c4)cn23)cc1 | Stable | 0.15 |  | Stable |  | Stable | 0.113 | IC50 [10]: 4.8 µM
CS(=O)(=O)c1ccc(-c2cnn3c2NC(c2cccc(S(=O)(=O)C4CC4)c2)CC3)cc1 (stereo unspecified) | Stable | 0.044 | 78 | Stable | 7 | Stable | 0.046 | selectivity ratio [2]: > 1000; selectivity ratio [4]: > 1000; concentration at 1 h [5]: 456 nM; selectivity ratio [6]: > 1000; selectivity ratio [9]: > 1000; solubility [30]: soluble; concentration at 4 h [13]: 177 nM; Drug uptake (Blood): BLD
CCN(CC)CCCC(C)Nc1ccnc2cc(Cl)ccc12 (stereo unspecified) [CHLOROQUINE] |  |  |  |  |  |  |  | ED90 (Plasmodium falciparum [1]): 4.3 mg/kg
C[S+]([O-])c1ccc(-c2cnc3ccc(-c4cccc(S(=O)(=O)C5CC5)c4)nn23)cc1 (stereo unspecified) | Stable |  | 99.8 | Stable | >30 | Stable |  | MSD (Plasmodium berghei [22]): 7 days; MSD (Plasmodium berghei [23]): 8 days; Activity (Plasmodium berghei [24]): Active; Activity (Plasmodium berghei [25]): 99.6%; Activity (Plasmodium berghei [26]): 98%
CS(=O)(=O)c1ccc(-c2nnc3ccc(-c4cccc(S(C)(=O)=O)c4)cn23)cc1 |  | > 1 |  |  |  |  | > 1 | 
CS(=O)(=O)c1ccc(-c2cnc3ncc(-c4cccc(S(C)(=O)=O)c4)cn23)cc1 |  | > 1 |  |  |  |  | > 1 | 
O[C@@H](c1cc(C(F)(F)F)nc2c(C(F)(F)F)cccc12)[C@H]1CCCCN1 (relative stereo) [(S,R)-MEFLOQUINE] |  |  |  |  |  |  |  | Activity (Plasmodium berghei [31]): 99.9%; ED90 (Plasmodium falciparum [1]): 7.7 mg/kg; MSD (Plasmodium berghei [32]): 29 days
CS(=O)(=O)c1ccc(-c2cnn3ccc(-c4cccc(C(F)(F)F)c4)cc23)cc1 | Stable | 0.098 |  | Stable |  | Stable |  | 
CS(=O)(=O)c1ccc(-c2cnc3ccc(-c4cccc(S(=O)(=O)C5CC5)c4)cn23)cc1 | Stable | 0.046 | 99.5 | Stable | 10 | Stable | 0.038 | selectivity ratio [2]: 700; selectivity ratio [4]: 700; selectivity ratio [6]: 700; selectivity ratio [9]: 700; half-life [28]: 3.9 h; clearance [15]: 8.7 mL/min/kg; half-life [16]: 3 h; bioavailability [29]: 51%; Vd [21]: 2.3 L/kg
CS(=O)(=O)c1ccc(-c2cnc3cnc(-c4cccc(S(C)(=O)=O)c4)cn23)cc1 | Stable | 0.877 |  | Stable |  | Stable |  | solubility [30]: soluble
C[C@H]1[C@H](OC(=O)CCC(=O)O)O[C@@H]2O[C@@]3(C)CC[C@H]4[C@H](C)CC[C@@H]1[C@@]24OO3 [ARTESUNATE] |  | 0.003 |  |  |  |  | 0.004 | Activity (Plasmodium berghei [31]): 99%; ED90 (Plasmodium falciparum [1]): 11.1 mg/kg; MSD (Plasmodium berghei [32]): 10 days
